Type in all cases: nucleic-acid assay
Assay [1] has as its system Nucleic Acid. Put plainly: Binding affinity to 5'-GCTAAAAAGAGAGAGAGATCG-3'/5'- CGATCTCTCTCTCTTTTTAGC-3' double stranded DNA assessed as melting temperature at 1.5 uM in sodium phosphate buffer at pH 7 by UV spectrophotometric analysis. In short, it runs like this:
(§1)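 UV melting of triplexes between each modified TFO and the 21-bp duplex target, in 7 mM sodium phosphate buffer (pH 7.0), 140 mM KCl and 10 mM MgCl₂. Each oligonucleotide at 1.5 µM final. Absorbance followed at 260 nm from 5 °C to 85 °C, scanned at 0.5 °C/min, to give Tm.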

Assay [2] has as its system Nucleic Acid. In words: Binding affinity to5'-GCTAAAAAGACAGAGAGATCG-3'/5'- CGATCTCTCTGTCTTTTTAGC-3' double stranded DNA assessed as melting temperature at 1.5 uM in sodium phosphate buffer at pH 7 by UV spectrophotometric analysis. In short, it runs like this: as §1
Assay [3] relates to Nucleic Acid. Put plainly: Binding affinity to 5'-GCTAAAAAGAAAGAGAGATCG-3'/5'- CGATCTCTCTTTCTTTTTAGC-3' double stranded DNA assessed as melting temperature at 1.5 uM in sodium phosphate buffer at pH 7 by UV spectrophotometric analysis. In short, it runs like this: as §1
Assay [4] deals with Nucleic Acid. Put plainly: Binding affinity to 5'-GCTAAAAAGATAGAGAGATCG-3'/5'- CGATCTCTCTATCTTTTTAGC-3' double stranded DNA assessed as melting temperature at 1.5 uM in sodium phosphate buffer at pH 7 by UV spectrophotometric analysis. In short, it runs like this:
as §1

Regarding `Cc1cn([C@H]2C[C@H](OP(=O)(O)OC[C@H]3O[C@@H](n4cc(C)c(=O)[nH]c4=O)C[C@@H]3OP(=O)(O)OC[C@H]3O[C@@H](n4cc(C)c(N)nc4=O)C[C@@H]3OP(=O)(O)OC[C@H]3O[C@@H](n4cc(C)c(=O)[nH]c4=O)C[C@@H]3OP(=O)(O)OC[C@H]3O[C@@H](n4cc(C)c(N)nc4=O)C[C@@H]3OP(=O)(O)OC[C@H]3O[C@@H](n4cc(C)c(=O)[nH]c4=O)C[C@@H]3OP(=O)(O)OC[C@H]3O[C@@H](c4cn(Cc5ccccc5)nn4)C[C@@H]3OP(=O)(O)OC[C@H]3O[C@@H](n4cc(C)c(=O)[nH]c4=O)C[C@@H]3OP(=O)(O)OC[C@H]3O[C@@H](n4cc(C)c(N)nc4=O)C[C@@H]3OP(=O)(O)OC[C@H]3O[C@@H](n4cc(C)c(=O)[nH]c4=O)C[C@@H]3OP(=O)(O)OC[C@H]3O[C@@H](n4cc(C)c(=O)[nH]c4=O)C[C@@H]3OP(=O)(O)OC[C@H]3O[C@@H](n4cc(C)c(=O)[nH]c4=O)C[C@@H]3OP(=O)(O)OC[C@H]3O[C@@H](n4cc(C)c(=O)[nH]c4=O)C[C@@H]3OP(=O)(O)OC[C@H]3O[C@@H](n4cc(C)c(=O)[nH]c4=O)C[C@@H]3O)[C@@H](COP(=O)(O)O[C@H]3C[C@H](n4cc(C)c(=O)[nH]c4=O)O[C@@H]3CO)O2)c(=O)nc1N`, the Tm was less than 10 °C in the assay with Nucleic Acid [1], 19 °C in the assay with Nucleic Acid [2], less than 10 °C in the assay on Nucleic Acid [3] and 12 °C in the assay on Nucleic Acid [4].
Consider `Cc1cn([C@H]2C[C@H](OP(=O)(O)OC[C@H]3O[C@@H](n4cc(C)c(=O)[nH]c4=O)C[C@@H]3OP(=O)(O)OC[C@H]3O[C@@H](n4cc(C)c(N)nc4=O)C[C@@H]3OP(=O)(O)OC[C@H]3O[C@@H](n4cc(C)c(=O)[nH]c4=O)C[C@@H]3OP(=O)(O)OC[C@H]3O[C@@H](n4cc(C)c(N)nc4=O)C[C@@H]3OP(=O)(O)OC[C@H]3O[C@@H](n4cc(C)c(=O)[nH]c4=O)C[C@@H]3OP(=O)(O)OC[C@H]3O[C@@H](c4cn(-c5cccc(C(=O)O)c5)nn4)C[C@@H]3OP(=O)(O)OC[C@H]3O[C@@H](n4cc(C)c(=O)[nH]c4=O)C[C@@H]3OP(=O)(O)OC[C@H]3O[C@@H](n4cc(C)c(N)nc4=O)C[C@@H]3OP(=O)(O)OC[C@H]3O[C@@H](n4cc(C)c(=O)[nH]c4=O)C[C@@H]3OP(=O)(O)OC[C@H]3O[C@@H](n4cc(C)c(=O)[nH]c4=O)C[C@@H]3OP(=O)(O)OC[C@H]3O[C@@H](n4cc(C)c(=O)[nH]c4=O)C[C@@H]3OP(=O)(O)OC[C@H]3O[C@@H](n4cc(C)c(=O)[nH]c4=O)C[C@@H]3OP(=O)(O)OC[C@H]3O[C@@H](n4cc(C)c(=O)[nH]c4=O)C[C@@H]3O)[C@@H](COP(=O)(O)O[C@H]3C[C@H](n4cc(C)c(=O)[nH]c4=O)O[C@@H]3CO)O2)c(=O)nc1N`, for which the Tm with Nucleic Acid [1] was less than 10 °C; in the assay on Nucleic Acid [2] it was 22 °C; in the assay with Nucleic Acid [3] it was less than 10 °C; in the assay on Nucleic Acid [4], 15 °C.
`Cc1cn([C@H]2C[C@H](OP(=O)(O)OC[C@H]3O[C@@H](n4cc(C)c(=O)[nH]c4=O)C[C@@H]3OP(=O)(O)OC[C@H]3O[C@@H](n4cc(C)c(N)nc4=O)C[C@@H]3OP(=O)(O)OC[C@H]3O[C@@H](n4cc(C)c(=O)[nH]c4=O)C[C@@H]3OP(=O)(O)OC[C@H]3O[C@@H](n4cc(C)c(N)nc4=O)C[C@@H]3OP(=O)(O)OC[C@H]3O[C@@H](n4cc(C)c(=O)[nH]c4=O)C[C@@H]3OP(=O)(O)OC[C@H]3O[C@@H](c4cn(-c5ccc(CO)cc5)nn4)C[C@@H]3OP(=O)(O)OC[C@H]3O[C@@H](n4cc(C)c(=O)[nH]c4=O)C[C@@H]3OP(=O)(O)OC[C@H]3O[C@@H](n4cc(C)c(N)nc4=O)C[C@@H]3OP(=O)(O)OC[C@H]3O[C@@H](n4cc(C)c(=O)[nH]c4=O)C[C@@H]3OP(=O)(O)OC[C@H]3O[C@@H](n4cc(C)c(=O)[nH]c4=O)C[C@@H]3OP(=O)(O)OC[C@H]3O[C@@H](n4cc(C)c(=O)[nH]c4=O)C[C@@H]3OP(=O)(O)OC[C@H]3O[C@@H](n4cc(C)c(=O)[nH]c4=O)C[C@@H]3OP(=O)(O)OC[C@H]3O[C@@H](n4cc(C)c(=O)[nH]c4=O)C[C@@H]3O)[C@@H](COP(=O)(O)O[C@H]3C[C@H](n4cc(C)c(=O)[nH]c4=O)O[C@@H]3CO)O2)c(=O)nc1N`: the Tm in the assay with Nucleic Acid [1] is less than 10 °C; in the assay with Nucleic Acid [2] it was 24 °C; in the assay on Nucleic Acid [3] it was less than 10 °C; in the assay on Nucleic Acid [4], 16 °C.

The values above are taken from ChEMBL document CHEMBL1949561, “Synthesis and triplex-forming ability of oligonucleotides bearing 1-substituted 1H-1,2,3-triazole nucleobases” (Bioorg Med Chem, 2011).
